Measured values from article PMC5088049 (Pharmacogenetics and genomics, 2016).
Numbering of substitutions follows the chain as printed.

What was measured:
Type in all cases: in vitro ADME
AKR1C3 His5Gln = AKR1C3 His5Gln (Homo sapiens, UniProt P42330, H5Q); assay: Kinetics of EXE reduction to 17β-DHE, recombinant AKR1C3 His5Gln
AKR1C3 Glu77Gly = AKR1C3 Glu77Gly (Homo sapiens, UniProt P42330, E77G); assay: Kinetics of EXE reduction to 17β-DHE, recombinant AKR1C3 Glu77Gly; settings: for VMAX: normalized to enzyme purity
AKR1C3 = AKR1C3 (Homo sapiens, UniProt P42330); assay: Kinetics of EXE reduction to 17β-DHE, recombinant AKR1C3
AKR1C1 = AKR1C1 (Homo sapiens, UniProt Q04828); assay: Kinetics of EXE reduction to 17β-DHE, recombinant AKR1C1; settings: wildtype AKR1C1
AKR1C3 Pro180Ser = AKR1C3 Pro180Ser (Homo sapiens, UniProt P42330, P180S); assay: Kinetics of EXE reduction to 17β-DHE, recombinant AKR1C3 Pro180Ser
AKR1C4 Gly135Glu = target: T1, AKR1C4 Gly135Glu (Homo sapiens, UniProt P17516, G135E); assay: Kinetics of EXE reduction to 17β-DHE, recombinant AKR1C4 Gly135Glu; settings: for VMAX: normalized to enzyme purity
T1 sequence (P17516 1-323 G135E): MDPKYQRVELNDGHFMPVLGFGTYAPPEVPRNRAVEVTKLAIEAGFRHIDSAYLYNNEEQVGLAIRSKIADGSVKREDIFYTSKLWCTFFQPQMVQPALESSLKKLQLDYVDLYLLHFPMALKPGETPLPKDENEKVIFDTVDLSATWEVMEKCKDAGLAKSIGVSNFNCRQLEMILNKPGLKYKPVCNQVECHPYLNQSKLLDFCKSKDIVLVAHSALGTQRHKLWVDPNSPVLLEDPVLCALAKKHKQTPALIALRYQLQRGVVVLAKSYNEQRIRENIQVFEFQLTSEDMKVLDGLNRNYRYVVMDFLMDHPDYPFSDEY

CBR1 = target: T2, CBR1 (Homo sapiens, UniProt P16152); assay: Metabolite identification, overnight incubation with recombinant CBR1; settings: 200 µM EXE, 18-h incubation, 1.5 µg recombinant CBR1
T2 sequence (P16152 1-277): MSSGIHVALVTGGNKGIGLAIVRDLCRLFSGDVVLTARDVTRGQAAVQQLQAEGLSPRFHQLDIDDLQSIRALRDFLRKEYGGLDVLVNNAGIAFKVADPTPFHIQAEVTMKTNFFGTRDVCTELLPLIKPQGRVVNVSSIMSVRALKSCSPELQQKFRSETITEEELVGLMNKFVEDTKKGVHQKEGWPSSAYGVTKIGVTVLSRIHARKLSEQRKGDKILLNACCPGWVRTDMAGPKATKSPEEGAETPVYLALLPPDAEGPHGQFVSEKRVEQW
Outline: (§1)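 Wildtype enzyme was His-tagged, expressed in E. coli BL21 (IPTG induction), Ni-NTA purified and dialysed against PBS. It was stopped with ice-cold acetonitrile and centrifuged. UPLC/ESI+ full scan (m/z 100–450) was followed by targeted MS/MS transitions. Retention times were matched to synthetic 17α/17β-dihydro standards.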

AKR1C4 Ser145Cys = target: T3, AKR1C4 Ser145Cys (Homo sapiens, UniProt P17516, S145C); assay: Kinetics of EXE reduction to 17β-DHE, recombinant AKR1C4 Ser145Cys
T3 sequence (P17516 1-323 S145C): T1 sequence (P17516 1-323 G135E) with E135G, S145C

AKR1C4 = target: T4, AKR1C4 (Homo sapiens, UniProt P17516); assay: Metabolite identification, overnight incubation with recombinant AKR1C4; settings: 200 µM EXE, 18-h incubation, 1.5 µg recombinant AKR1C4
T4 sequence (P17516 1-323): T1 sequence (P17516 1-323 G135E) with E135G
Outline: as §1

AKR1C2 Phe46Tyr = target: T5, AKR1C2 Phe46Tyr (Homo sapiens, UniProt P52895, F46Y); assay: Kinetics of EXE reduction to 17β-DHE, recombinant AKR1C2 Phe46Tyr; settings: VMAX/KM
T5 sequence (P52895 1-323 F46Y): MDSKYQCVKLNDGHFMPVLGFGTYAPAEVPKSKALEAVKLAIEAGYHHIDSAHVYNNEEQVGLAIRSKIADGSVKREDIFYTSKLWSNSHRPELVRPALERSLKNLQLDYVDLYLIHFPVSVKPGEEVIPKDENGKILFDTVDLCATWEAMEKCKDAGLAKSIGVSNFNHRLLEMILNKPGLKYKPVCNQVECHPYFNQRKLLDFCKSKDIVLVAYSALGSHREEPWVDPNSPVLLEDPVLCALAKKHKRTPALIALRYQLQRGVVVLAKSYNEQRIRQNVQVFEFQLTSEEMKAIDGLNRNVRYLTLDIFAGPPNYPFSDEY

AKR1C2 = AKR1C2 (Homo sapiens, UniProt P52895); assay: Kinetics of EXE reduction to 17β-DHE, recombinant AKR1C2; settings: wildtype AKR1C2
Chain of AKR1C2 (P52895 whole entry): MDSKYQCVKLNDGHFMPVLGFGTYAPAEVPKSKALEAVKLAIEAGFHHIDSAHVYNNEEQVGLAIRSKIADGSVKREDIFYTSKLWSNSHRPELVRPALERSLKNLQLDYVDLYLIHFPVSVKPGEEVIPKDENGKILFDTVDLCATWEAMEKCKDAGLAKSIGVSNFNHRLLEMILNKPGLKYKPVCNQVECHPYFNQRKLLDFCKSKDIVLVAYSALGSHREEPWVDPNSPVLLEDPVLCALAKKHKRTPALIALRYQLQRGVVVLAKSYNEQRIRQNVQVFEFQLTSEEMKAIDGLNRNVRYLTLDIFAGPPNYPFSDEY

Chain of AKR1C3 (P42330 whole entry): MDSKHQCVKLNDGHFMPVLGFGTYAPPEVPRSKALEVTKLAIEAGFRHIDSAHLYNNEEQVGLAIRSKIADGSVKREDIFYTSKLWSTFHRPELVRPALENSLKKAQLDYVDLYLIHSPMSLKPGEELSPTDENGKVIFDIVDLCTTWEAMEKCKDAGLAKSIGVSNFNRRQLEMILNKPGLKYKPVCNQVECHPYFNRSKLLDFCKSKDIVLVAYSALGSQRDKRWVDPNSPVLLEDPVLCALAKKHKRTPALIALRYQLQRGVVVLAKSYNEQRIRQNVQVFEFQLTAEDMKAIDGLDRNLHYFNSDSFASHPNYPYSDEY
Chain of AKR1C3 His5Gln (P42330 whole entry H5Q): as the sequence (P42330 whole entry) above, with H5Q counted along it
Chain of AKR1C3 Glu77Gly (P42330 whole entry E77G): as the sequence (P42330 whole entry) above, with E77G counted along it
Chain of AKR1C3 Pro180Ser (P42330 whole entry P180S): as the sequence (P42330 whole entry) above, with P180S counted along it
Chain of AKR1C1 (Q04828 whole entry): as the sequence (P52895 whole entry) above, with V38T, H47R, V54L, S87C, M151V, H170R, L172Q counted along it

In the case of `C=C1C[C@@H]2[C@H](CC[C@]3(C)C(=O)CC[C@@H]23)[C@@]2(C)C=CC(=O)C=C12` [exemestane, 6-methylenandrosa-1,4-diene-3-17-dione], the Km (AKR1C3 His5Gln; AKR1C3 His5Gln (rs12529), 17β-DHE formation) is reported as 17.9 ± 2.9 µM, the CLINT (AKR1C3 His5Gln; AKR1C3 His5Gln, VMAX/KM) is reported as 0.00021 µL/min/mg and the VMAX (AKR1C3 His5Gln; AKR1C3 His5Gln, normalized to enzyme purity) is reported as 3.8 ± 0.1 picomoles·min^−1·mg^−1. For the same molecule, the Km (AKR1C3 Glu77Gly; AKR1C3 Glu77Gly (rs11551177), 17β-DHE formation) was 13.9 ± 2.2 µM, the CLINT (AKR1C3 Glu77Gly; AKR1C3 Glu77Gly, VMAX/KM) was 0.00014 µL/min/mg and the VMAX (AKR1C3 Glu77Gly; AKR1C3 Glu77Gly) was 1.9 ± 0.2 picomoles·min^−1·mg^−1. For the same molecule, the VMAX (AKR1C3 Glu77Gly; AKR1C3 Glu77Gly, listed as EXE) was 1.9 ± 0.2 picomoles·min^−1·mg^−1, the “VMAX of AKR1C3 relative to AKR1C4” value (AKR1C3; higher than AKR1C4) was 36 fold and the Km (AKR1C3; wildtype AKR1C3, 17β-DHE formation) was 12.3 ± 1.1 µM. It also gave a CLINT (AKR1C3; wildtype AKR1C3, VMAX/KM) of 0.0068 µL/min/mg, a VMAX (AKR1C3; wildtype AKR1C3, normalized to enzyme purity) of 83.3 ± 15.4 picomoles·min^−1·mg^−1 and a CLINT (AKR1C1; VMAX/KM) of 0.002 µL/min/mg. The VMAX (AKR1C1; normalized to enzyme purity) was 71.1 ± 1.5 picomoles·min^−1·mg^−1, the Km (AKR1C3 Pro180Ser; AKR1C3 Pro180Ser (rs34186955), 17β-DHE formation) was 11.2 ± 3.1 µM and the CLINT (AKR1C3 Pro180Ser; AKR1C3 Pro180Ser, VMAX/KM) was 0.00032 µL/min/mg. For the same molecule, the VMAX (AKR1C3 Pro180Ser; AKR1C3 Pro180Ser, normalized to enzyme purity) was 3.6 ± 0.6 picomoles·min^−1·mg^−1, the Km (AKR1C4 Gly135Glu; AKR1C4 Gly135Glu (rs11253043), 17β-DHE formation) was 311 ± 75.7 µM and the CLINT (AKR1C4 Gly135Glu; AKR1C4 Gly135Glu, VMAX/KM) was 6e-05 µL/min/mg. The VMAX (AKR1C4 Gly135Glu; AKR1C4 Gly135Glu) was 19.1 ± 4.2 picomoles·min^−1·mg^−1, the VMAX (AKR1C4 Gly135Glu; AKR1C4 Gly135Glu, listed as EXE) was 19.1 ± 4.2 picomoles·min^−1·mg^−1 and the “VMAX of AKR1C4 Gly135Glu relative to wildtype” value (AKR1C4 Gly135Glu; faster than wildtype AKR1C4) was 8 fold. For the same molecule, the metabolites formed (CBR1) was “both stereoisomers of DHE”, the Km (AKR1C4 Ser145Cys; AKR1C4 Ser145Cys (rs3829125), 17β-DHE formation) was 9.6 ± 2.4 µM and the CLINT (AKR1C4 Ser145Cys; AKR1C4 Ser145Cys, VMAX/KM) was 0.00061 µL/min/mg. The VMAX (AKR1C4 Ser145Cys; AKR1C4 Ser145Cys, normalized to enzyme purity) was 5.9 ± 1.1 picomoles·min^−1·mg^−1, the metabolites formed (AKR1C4) was “both stereoisomers of DHE” and the CLINT (AKR1C2 Phe46Tyr) was 0.0078 µL/min/mg. It also gave a CLINT (AKR1C2; VMAX/KM) of 0.0051 µL/min/mg and a VMAX (AKR1C2; normalized to enzyme purity) of 84.2 ± 15.6 picomoles·min^−1·mg^−1.
